HNF4A DNA FP: change in binding of human HNF4A to DNA, primary screen, biochemical, fluorescence polarization, FITC-DNA. Hepatocyte nuclear factor 4-alpha (Homo sapiens), P41235. 1 h. activity change, % at 10 µM. hit rate 0.3% among 360,000; in the data active means activity change above about 30%, passing the limit was not always enough
aDG glyco up: activators of alpha-DG glycosylation, primary screen, uHTS, Pro5-aDG cells, AlphaScreen; alpha-DG glycosylation AlphaScreen (IIH6); 0% Pro5, 100% B10-LARGE cell signal; activation, % at 10 µM; hit rate 0.22% among 360,000; AID 624168, 2012;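 active means activation of at least 8% versus controls, or a plate z-score of at least 8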;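 further: Pro5 are CHO cells carrying HIG-tagged alpha-DG that lacks glycosylation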
NR1D1 modulator: modulators of Rev-erb alpha DNA binding, primary screen, biochemical, FITC-DNA, fluorescence polarization, uHTS; Rev-erbα–FITC-DNA binding, 90 min; activity, % at 10 µM; hit rate 0.79% among 370,000; Nuclear receptor subfamily 1 group D member 1 (Homo sapiens), P20393;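 active means activity above about 14%, limit read from the data; passing the limit was not always enough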
CSN deneddyl inh: inhibitors of CSN-mediated cullin deneddylation, primary screen, biochemical, fluorescence polarization, uHTS. hit rate 0.38% among 360,000. Purified CSN, SCF-Nedd8-OG deneddylation. COP9 signalosome complex subunit 5 (Homo sapiens), Q92905. inhibition, % at 12.5 µM. AID 651999, 2013;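 active means pattern-corrected inhibition above about 35%, with an unprinted fluorescence ratio check between 0.5 and 1.5, limit read from the data, passing the limit was not always enough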
Target sequence (Q92905 whole entry, looked up, one chain of several): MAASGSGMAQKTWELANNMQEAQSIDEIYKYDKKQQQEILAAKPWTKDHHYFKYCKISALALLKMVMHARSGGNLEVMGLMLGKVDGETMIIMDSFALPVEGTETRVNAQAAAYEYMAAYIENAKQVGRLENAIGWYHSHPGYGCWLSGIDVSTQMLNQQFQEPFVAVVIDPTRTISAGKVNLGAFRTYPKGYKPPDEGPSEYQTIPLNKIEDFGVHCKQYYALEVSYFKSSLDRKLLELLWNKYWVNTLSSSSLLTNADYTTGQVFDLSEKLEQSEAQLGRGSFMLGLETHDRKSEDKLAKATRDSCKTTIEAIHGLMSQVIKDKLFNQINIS
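Schedule: reaction 90 min, room temperature / Assay system: HEK293T-derived human Csn5 enzyme / Input: Csn5 at 0.24 nM final / Measure: inhibition of Csn5 cleavage, % / Control set: substrate-only high control, full reaction low control / Technique: fluorescence polarization of the substrate / Buffer or medium: Tris/NaCl/DTT buffer, pH 7.5 / Reagent: SCFSkp2-Nedd8OG substrate at 10 nM final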
Each line names hits and unclear results; the compound was inactive in the other large screens. Hits are enriched below; roughly 1.5% of the tested compounds scored in any of these assays.

COc1ccc(-c2nnc(SCc3csc(N)n3)n2C)cc1	HNF4A DNA FP 37
C#CCOCCOCCOCCNc1nc(N2CCN(C(=O)CCCCCCCCCCNC(=O)[C@H](CCCCN)n3cc(CCCC(=O)O)nn3)CC2)nc(N2CCN(C(=O)CCCCCCCCCCNC(=O)[C@H](CCCCN)n3cc(CCCC(=O)O)nn3)CC2)n1	none (no result: NR1D1 modulator)
O=C(COC(=O)c1ccc2ccccc2n1)Nc1ncc(C(F)(F)F)cc1Cl	none
Cc1ccc(C(=O)Nc2nc(-c3ccco3)c(-c3ccco3)s2)o1	none
O=c1/c(=C\c2cccnc2)sc2nc3ccccc3n12	none
CC(C)C[C@@H]1COc2cc(Br)ccc2S(=O)(=O)N1Cc1cn(Cc2ccccc2)nn1	none (no result: HNF4A DNA FP, aDG glyco up, CSN deneddyl inh)
O=C1c2nc3cc(-c4ccco4)[nH]n3c(=O)c2CN1C1CCCCC1	CSN deneddyl inh 46
Cc1ccc(NC2=CC(=O)C(=O)c3ccccc32)c(C)c1	aDG glyco up 6.5
Clc1ccc(CN2CCN(N=Cc3ccncc3)CC2)cc1	none (no result: HNF4A DNA FP, aDG glyco up, CSN deneddyl inh)
CCN1C(=O)/C(=C/C=C2/Sc3ccccc3N2CCO)SC1=S	HNF4A DNA FP 36
CC(=O)c1ccc(N2CCN(S(=O)(=O)c3ccc4ccccc4c3)CC2)cc1	none
COC(=O)c1c(NC(=O)c2ccco2)sc2c1CCC2	HNF4A DNA FP 64
COc1ccc(-c2nc3ccc(N4CCCC4)cc3c(=O)[nH]2)cc1OC	CSN deneddyl inh 113
O=C(CCCSc1ccccc1)Nc1nc(-c2ccco2)c(-c2ccco2)s1	CSN deneddyl inh 43
CC(=O)Nc1ccc(NC(=O)c2cccc(-c3cc4ccccc4oc3=O)c2)cc1	none
O=C(CSc1nnc(SCc2cccc3ccccc23)s1)Nc1ccc(Oc2ccccc2)cc1	none (no result: HNF4A DNA FP, aDG glyco up, CSN deneddyl inh)
Cc1c(C)c2c(c(C)c1OC(=O)CCC(=O)OCCO)CCC(C)(CCCC(C)CCCC(C)CCCC(C)C)O2 (stereo not drawn)	none (no result: HNF4A DNA FP, aDG glyco up, CSN deneddyl inh)
CC(=O)c1c(O)c(C)c(O)c2c1OC1=Cc3c(c(C)nn3C)C(=O)C12C (stereo not drawn)	none
C=CC(=O)Nc1cccc(Nc2nc(N[C@H]3CC[C@H](N(C)C)CC3)nc3c2ncn3C(C)C)c1	CSN deneddyl inh 112 (no result: NR1D1 modulator)
CS(=O)(=O)N1CCN(c2ccc([N+](=O)[O-])c(NCc3ccc(Cl)cc3)c2)CC1	CSN deneddyl inh 76
C[N@+]12CCCC[C@@H]1CCC(=C(c1cccs1)c1cccs1)C2	none (no result: HNF4A DNA FP, aDG glyco up, CSN deneddyl inh)
CCCCCCCCN1C(=O)[C@@H](CC(=O)N2CCN(C(=O)OCC)CC2)C[C@@]2(C(=O)OC)C1=C[C@H](COCc1ccccc1)O[C@@H]2C	none (no result: HNF4A DNA FP, aDG glyco up, CSN deneddyl inh)
C#CCOCCOCCOCCNc1nc(N2CCN(C(=O)CCCCCCCCCCNC(=O)[C@@H](CCSC)n3cc(CCO)nn3)CC2)nc(N2CCN(C(=O)CCCCCCCCCCNC(=O)[C@H]([C@@H](C)CC)n3cc(CCCCN=C(N)N)nn3)CC2)n1	CSN deneddyl inh 139 (no result: NR1D1 modulator)
CCCCSc1nnc(-c2ccc(OC)cc2)n1C	none
CCN(CC)c1ccc(/C=C2\C(=O)c3ccc(C(=O)O)cc3C2=O)cc1	HNF4A DNA FP 84
Cc1cc(C(=O)Nc2cccc(O)c2)c(C)o1	HNF4A DNA FP 60
Nc1cccc2c1C(=O)N(C(=O)c1ccco1)C2=O	none
C#CCOCCOCCOCCNc1nc(N2CCN(C(=O)CCCCCCCCCCNC(=O)[C@@H](CCC(=O)O)n3cc(CCCCCN)nn3)CC2)nc(N2CCN(C(=O)CCCCCCCCCCNC(=O)[C@@H](CCC(=O)O)n3cc(CCCCCN)nn3)CC2)n1	none
Cc1cnc2nc(-c3ccccc3)ccc2c1	CSN deneddyl inh 83
O=S(=O)(c1ccc(Cl)cc1)N1CCc2ccccc21	HNF4A DNA FP 93, CSN deneddyl inh 54
CCC(=O)c1cn(CC(=O)Nc2cccc(C)c2C)c2ccccc12	none
COc1ccc(C2/C(=C(/O)c3ccc(F)cc3)C(=O)C(=O)N2CCCN(C)C)cc1 (stereo not drawn)	none
Cc1ccc(-c2nc3cccnc3s2)cc1NC(=O)C1c2ccccc2Oc2ccccc21	HNF4A DNA FP 40, CSN deneddyl inh 36
COC(=O)c1cc(-c2cccc(OC(F)(F)F)c2)c(=O)n2c1CCC2	none (no result: HNF4A DNA FP, aDG glyco up, CSN deneddyl inh)
CC(C)CN(C(=O)CN1CCc2ccccc21)c1c(N)n(CC(C)C)c(=O)[nH]c1=O	HNF4A DNA FP 32
O=C1C=C(Nc2ccc(F)cc2)c2ccccc2C1=O	aDG glyco up 8.9
O=C(CSc1nc2ccccc2c(=O)n1-c1ccc(Cl)cc1)NNC(=S)Nc1ccccc1	none (no result: HNF4A DNA FP, aDG glyco up, CSN deneddyl inh)
CNC(=O)CN(C1CCCCC1)S(=O)(=O)c1ccc(F)cc1	none
COc1ccc(-c2csc(COC(=O)C(C)(C)C)n2)cc1	CSN deneddyl inh 105
CCN1C(=O)[C@@H]2Cc3c([nH]c4ccccc34)C(c3ccc(OC)cc3)N2C1=S (stereo partly drawn)	HNF4A DNA FP 43 (no result: NR1D1 modulator)
C/C(=C/c1nc(N)n(Cc2ccccc2)c1Cc1ccccc1)Cn1[nH]c(=O)n(-c2ccccc2)c1=O	none (no result: HNF4A DNA FP, aDG glyco up, CSN deneddyl inh)
COc1ccc(/C=C2\CC3(OC(=O)C4CCCC4)CCCN2C3)cc1 (stereo not drawn)	none (no result: HNF4A DNA FP, aDG glyco up, CSN deneddyl inh)
COc1cccc(-c2sc3ccc(OC)cc3c2-c2ccc(OCCN(C)C)cc2)c1	aDG glyco up 8.6
CCCCCCCCN1C(=O)[C@@H](CC(=O)NCCC(C)C)C[C@@]2(C(=O)OC)C1=C[C@H](COCc1ccccc1)O[C@@H]2C	none (no result: HNF4A DNA FP, aDG glyco up, CSN deneddyl inh)
Cc1ccc(S(=O)(=O)N2CCN(C3CC(=O)N(CCc4ccccc4)C3=O)CC2)cc1C (stereo not drawn)	HNF4A DNA FP 61
CCCCNS(=O)(=O)CC1NCc2ccc(C)cc21 (stereo not drawn)	none (no result: HNF4A DNA FP, aDG glyco up, CSN deneddyl inh)
CCOc1ccc(NC2=CC(=O)C(=O)c3ccccc32)cc1	none
O=C(CCN1C(=O)/C(=C\c2cccs2)SC1=S)Nc1nccs1	HNF4A DNA FP 38
COc1cc(/C=C2/SC(=NCc3ccccc3)N(Cc3ccccc3)C2=O)ccc1O	none
O=C(Nc1ncccn1)c1ccc([N+](=O)[O-])o1	HNF4A DNA FP 78, CSN deneddyl inh 64
Cc1n[nH]c(=S)n1/N=C/c1cccc(OCc2ccccc2)c1	none
CCN/C=C(\C#N)S(=O)(=O)c1ccc(Br)cc1	CSN deneddyl inh 100
CN1[C@@H](Cc2ccccc2)COc2cc(N3CCCC3)ccc2S1(=O)=O	none (no result: HNF4A DNA FP, aDG glyco up, CSN deneddyl inh)
O=C(N/N=C/c1ccc([N+](=O)[O-])s1)c1ccccc1	aDG glyco up 9.5
CCCc1c(C)[nH]c2ccc(C(=O)O)cc2c1=S	CSN deneddyl inh 48
Clc1ccccc1Cn1c(/C=C/c2ccco2)nc2ccccc21	CSN deneddyl inh 36

Bioassay records: PubChem, Sanford-Burnham Center for Chemical Genomics
